# Key:
# L1210 [1] = experiment: Inhibition of cell growth against L1210 murine leukemia cells; format: functional, cell-based; settings: Mus musculus
# [2] = Inhibition of cell growth against WI-L2 cells; format: functional, cell-based; settings: Homo sapiens, WIL2
# Mus musculus [3] = organism: Mus musculus; experiment: Ratio of Vmax and Km relative to AMT
# In short: (§1)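 FPGS was partially purified from mouse liver, and the compounds were run as substrates. Km, Vmax and Vmax/Km came from the kinetic data. Vmax and Vmax/Km are expressed relative to aminopterin run in the same experiment. Each compound was tested in 2–3 experiments on different days.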
# Mus musculus [4] = organism: Mus musculus; experiment: Vmax of compound was derived from purified Folyl-polyglutamate synthase from mouse liver; in short: as §1
# L1210 [5] = experiment: Compound was measured for growth inhibition of L1210 cells in standard medium; format: functional, cell-based; settings: Mus musculus
# L1210 [6] = experiment: Compound was measured for growth inhibition of L1210 cells in the presence of hypoxanthine; format: functional, cell-based; settings: Mus musculus
# In short: (§2)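 Reversal test of an antifolate effect on L1210 cell growth in culture. The drug is given alongside one of three supplements: thymidine alone at 10 μM, hypoxanthine alone at 100 μM, or thymidine 10 μM plus hypoxanthine 100 μM together.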
# L1210 [7] = experiment: Compound was measured for growth inhibition of L1210 cells in the presence of thymidine; format: functional, cell-based; settings: Mus musculus; in short: as §2
# L1210 [8] = experiment: Compound was measured for growth inhibition of L1210 cells in the presence of thymidine plus hypoxanthine; format: functional, cell-based; settings: Mus musculus; in short: as §2
# Mus musculus [9] = organism: Mus musculus; experiment: Kinetic constant of compound was derived from purified Folyl-polyglutamate synthase from mouse liver; in short: as §1
# Dihydrofolate reductase = target: T1, Dihydrofolate reductase (Homo sapiens, UniProt P00374); experiment: Compound was tested for its inhibitory activity against dihydrofolate reductase (DHFR), isolated from MTX-resistant WI-L2 cells; format: cell-based
# T1 sequence (P00374 whole entry): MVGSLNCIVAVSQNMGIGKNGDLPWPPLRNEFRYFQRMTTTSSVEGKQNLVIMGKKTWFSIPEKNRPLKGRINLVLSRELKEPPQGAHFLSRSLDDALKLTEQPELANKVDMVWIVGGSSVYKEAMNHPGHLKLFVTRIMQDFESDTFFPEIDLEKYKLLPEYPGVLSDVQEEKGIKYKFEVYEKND
smiles,measurement,setting,value
CN(Cc1cnc2nc(N)nc(N)c2n1)c1ccc(C(=O)N[C@@H](CCC(=O)O)C(=O)O)cc1 [METHOTREXATE],IC50,L1210 [1],9 nM
same,IC50,[2],13 nM
Nc1ncnc2ncc(CNc3ccc(C(=O)NC(CCC(=O)O)C(=O)O)cc3)nc12 (centres undefined),Ratio,Mus musculus [3],0.74
same,Vmax,Mus musculus [4],0.87
same,IC50,L1210 [5],82 nM
same,IC50,L1210 [6],260 nM
same,IC50,L1210 [7],160 nM
same,IC50,L1210 [8],> 100000 nM
same,IC50,L1210 [1],82 nM
same,IC50,[2],81 nM
same,Km,Mus musculus [9],26.4 µM
Cc1nc(N)c2nc(CNc3ccc(C(=O)NC(CCC(=O)O)C(=O)O)cc3)cnc2n1 (centres undefined),IC50,Dihydrofolate reductase,> 50000 nM
same,Ratio,Mus musculus [3],0.6
same,Vmax,Mus musculus [4],0.77
same,IC50,L1210 [5],42 nM
same,IC50,L1210 [6],160 nM
same,IC50,L1210 [7],130 nM
same,IC50,L1210 [8],> 100000 nM
same,IC50,L1210 [1],42 nM
same,IC50,[2],28 nM
same,Km,Mus musculus [9],31.7 µM
Nc1nc(N)c2nc(CNc3ccc(C(=O)N[C@@H](CCC(=O)O)C(=O)O)cc3)cnc2n1,Ratio,Mus musculus [3],1
same,Vmax,Mus musculus [4],1
same,Km,Mus musculus [9],22.8 µM
